# Test results from ChEMBL document CHEMBL1221292, “Design, synthesis, and evaluation of quinazoline T cell proliferation inhibitors” (Bioorg Med Chem, 2010).
# Activity calls are given as the source filed them. The rule behind the calls is not given here.
# What was measured:
# [1] = test system: Jurkat; assay: Antiproliferative activity against human Jurkat cells after 72 hrs by BrdU incorporation assay; format: functional, cell-based
# How it was run: (§1)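 Cells grown in RPMI at 37 °C, 5% CO2, then serum-starved 12 h. PBMC stimulated with ConA 10 µg/mL; Jurkat need no stimulation. 1 × 10^5 cells cultured 3 days with or without inhibitor, duplicate wells. Labelled with 10 µM BrdU, DNA denatured, anti-BrdU-POD added, colorimetric TMB read-out; IC50 derived.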
# [2] = test system: PBMC; assay: Antiproliferative activity against ConA-stimulated human PBMC after 72 hrs by BrdU incorporation assay; format: functional, cell-based; how it was run: as §1
# [3] = test system: PBMC; assay: Antiproliferative activity against CD3 deficient human PBMC after 72 hrs by BrdU incorporation assay; format: functional, cell-based
# How it was run: (§2)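 PBMC isolated from healthy donor blood on Ficoll. CD3+ T cells purified with anti-CD3 (autoMACS), identity confirmed as CD3+ by flow cytometry; CD3-depleted PBMC also kept. Stimulation: ConA (10 µg/mL), ODN2006 (0.5 µg/mL) or LPS (50 µg/mL); depleted PBMC got ODN2006 or LPS. Cultured 72 h with inhibitor. Read-out was BrdU uptake, normalized to maximal proliferation without inhibitor.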
# [4] = test system: Jurkat; assay: Inhibition of anti-TCR-stimulated IL2 production in human Jurkat cells […] by ELISA; format: functional, cell-based
# How it was run: (§3)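 Jurkat or PBMC treated 12 h with 1 µM, 0.5 µM or no inhibitor. 1 × 10^6 cells were then stimulated 12 h with plate-bound anti-TCR C305 (1:500) alone, or with anti-CD28 (1:100) and/or PMA (50 ng/ml); ionomycin 1 µM was also used. Cells spun out at 130g. Supernatant IL-2 measured by ELISA, absorbance 450 nm.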
# [5] = test system: NIH3T3; assay: Antiproliferative activity against PDGF-stimulated mouse NIH/3T3 cells after 72 hrs by BrdU incorporation assay; format: functional, cell-based; settings: NIH3T3, 72 h
# How it was run: (§4)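 Non-hematopoietic lines grown in DMEM, serum-starved 12 h, then stimulated: 10% FCS (HEK293, A375), PDGF 30 ng/mL (NIH 3T3), EGF 30 ng/mL (MDA-MB-231). 1 × 10^5 cells cultured 3 days over increasing inhibitor concentrations, duplicate wells. Proliferation by 10 µM BrdU labelling with colorimetric anti-BrdU-POD ELISA (TMB).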
# [6] = test system: A-375; assay: Antiproliferative activity against non-stimulated human A375 cells after 72 hrs by BrdU incorporation assay; format: functional, cell-based; settings: A-375, 72 h
# [7] = test system: Jurkat; assay: Inhibition of anti-TCR/antiCD28-stimulated IL2 production in human Jurkat cells […] after 12 hrs by ELISA; format: functional, cell-based; how it was run: as §3
# [8] = test system: PBMC; assay: Inhibition of anti-TCR/PMA-stimulated IL2 production in human PBMC cells […] after 12 hrs by ELISA; format: functional, cell-based; how it was run: as §3
# [9] = test system: MDA-MB-231; assay: Antiproliferative activity against non-stimulated human MDA-MB-231 cells after 72 hrs by BrdU incorporation assay; format: functional, cell-based; settings: MDA-MB-231, 72 h
# [10] = Antiproliferative activity against stimulated human keratinocytes after 72 hrs by BrdU incorporation assay; format: functional, cell-based; settings: Keratinocyte
# [11] = test system: PBMC; assay: Cell cycle arrest in human PBMC assessed as accumulation at subG1 phase by flow cytometry; format: functional
# How it was run: (§5)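 PBMC treated with inhibitor 12 and 24 h, then pelleted, PBS-washed and fixed in cold 70% ethanol for at least 12 h. RNase A added for 30 min in the dark, then propidium iodide; DNA content analysed by FACS for G2 and sub-G1 fractions.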
# [12] = test system: PBMC; assay: Inhibition of PMA/anti-CD28-stimulated IL2 production in human PBMC cells up to 5 uM after 12 hrs by ELISA; format: functional, cell-based; how it was run: as §3
# [13] = test system: Jurkat; assay: Inhibition of PMA/anti-CD28-stimulated IL2 production in human Jurkat cells […] after 12 hrs by ELISA; format: functional, cell-based; how it was run: as §3
# [14] = test system: Jurkat; assay: Antiproliferative activity against ConA-stimulated human Jurkat after 72 hrs by BrdU incorporation assay; format: functional, cell-based
# [15] = test system: Jurkat; assay: Antiproliferative activity against non-stimulated human Jurkat cells after 72 hrs by BrdU incorporation assay; format: functional, cell-based; how it was run: as §1
# [16] = test system: MDA-MB-231; assay: Antiproliferative activity against stimulated human MDA-MB-231 cells after 72 hrs by BrdU incorporation assay; format: functional, cell-based; settings: MDA-MB-231, 72 h; how it was run: as §4
# [17] = test system: Jurkat; assay: Inhibition of TCR-mediated Zap70 phosphorylation in human Jurkat cells after 16 hrs by Western blotting; format: cell-based
# How it was run: (§6)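 Jurkat treated 16 h with inhibitor, then stimulated 1 min at 37 °C with C305 (1:500) or mock PBS. Cells lysed at 2 × 10^7 cells/mL in NP-40 buffer with phosphatase and protease inhibitors. SLP-76 immunoprecipitated; pTyr detected by Western blot with 4G-10. For ZAP-70 activity, ZAP-70 IP was incubated with recombinant His-SLP-76 and 5 µM ATP for 15 min at 30 °C, then blotted for pTyr.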
# [18] = test system: HEK293; assay: Antiproliferative activity against non-stimulated human HEK293 cells after 72 hrs by BrdU incorporation assay; format: functional, cell-based; settings: HEK293, 72 h
# [19] = test system: PBMC; assay: Antiproliferative activity against ODN2006-stimulated human PBMC after 72 hrs by BrdU incorporation assay; format: functional, cell-based; how it was run: as §2
# [20] = test system: PBMC; assay: Antiproliferative activity against LPS-stimulated human PBMC after 72 hrs by BrdU incorporation assay; format: functional, cell-based; how it was run: as §2
# [21] = test system: HEK293; assay: Antiproliferative activity against FCS-stimulated human HEK293 cells after 72 hrs by BrdU incorporation assay; format: functional, cell-based; settings: HEK293, 72 h; how it was run: as §4
# [22] = test system: PC-3; assay: Antiproliferative activity against stimulated human PC3 after 72 hrs by BrdU incorporation assay; format: functional, cell-based; settings: PC-3, 72 h
# [23] = test system: PBMC; assay: Antiproliferative activity against non-stimulated human PBMC after 72 hrs by BrdU incorporation assay; format: cell-based
# [24] = test system: Jurkat; assay: Inhibition of TCR-mediated SLP76 phosphorylation in human Jurkat cells after 16 hrs by Western blotting; format: cell-based; how it was run: as §6
# [25] = test system: NIH3T3; assay: Antiproliferative activity against non-stimulated mouse NIH/3T3 cells after 72 hrs by BrdU incorporation assay; format: functional, cell-based; settings: NIH3T3, 72 h
# [26] = test system: PBMC; assay: Cell cycle arrest in human PBMC assessed as accumulation at G2 phase by flow cytometry; format: functional; how it was run: as §5
# [27] = test system: Splenocyte; assay: Inhibition of irradiated BALB/c mouse splenocyte-stimulated IL2 secretion in 2C mouse splenocyte after 72 hrs by mixed lymphocyte reaction; format: functional, cell-based
# How it was run: (§7)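 MLR: splenocytes from 2c mice stimulated by irradiated BALB/c splenocytes in the presence of compound at the specified concentrations, 96-well cultures up to 72 h. Supernatants collected at 24, 48 and 72 h; IL-2 measured by ELISA at 450 nm.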
# [28] = test system: Splenocyte; assay: Inhibition of irradiated BALB/c mouse splenocyte-stimulated IL2 secretion in 2C mouse splenocyte at 1 uM after 24 hrs by mixed lymphocyte reaction; format: functional, cell-based; how it was run: as §7
# [29] = test system: PBMC; assay: Inhibition of anti-TCR-stimulated IL2 production in human PBMC cells […] after 12 hrs by ELISA; format: functional, cell-based; how it was run: as §3
# [30] = test system: PBMC; assay: Antiproliferative activity against CD3+ expressing human PBMC after 72 hrs by BrdU incorporation assay; format: functional, cell-based; how it was run: as §2
# [31] = test system: PC-3; assay: Antiproliferative activity against non-stimulated human PC3 after 72 hrs by BrdU incorporation assay; format: functional, cell-based; settings: PC-3, 72 h
# [32] = test system: A-375; assay: Antiproliferative activity against FCS-stimulated human A375 cells after 72 hrs by BrdU incorporation assay; format: functional, cell-based; settings: A-375, 72 h; how it was run: as §4
smiles,measurement,setting,value
COc1cc(-c2nc(Nc3ccc(Cl)cc3)c3ccccc3n2)cc(OC)c1OC,IC50,[1],530 nM
same,IC50,[2],300 nM
COc1cc(-c2nc(Nc3ccc(C)cc3)c3ccccc3n2)cc(OC)c1OC,Activity,[3],Active
same,inhibition,[4],inactive
same,IC50,[5],7000 nM
same,IC50,[6],800 nM
same,inhibition,[7],inactive
same,inhibition,[8],inactive
same,IC50,[9],> 10000 nM
same,IC50,[10],> 10000 nM
same,Activity,[11],9.5%
same,inhibition,[12],inactive
same,inhibition,[13],inactive
same,IC50,[1],29 nM
same,IC50,[14],100 nM
same,IC50,[15],50 nM
same,IC50,[16],> 10000 nM
same,inhibition,[17],Dose-dependent effect
same,IC50,[18],10000 nM
same,IC50,[19],500 nM
same,IC50,[20],500 nM
same,IC50,[21],10000 nM
same,IC50,[22],> 10000 nM
same,IC50,[23],50 nM
same,inhibition,[24],Dose-dependent effect
same,IC50,[25],3000 nM
same,Activity,[26],50%
same,inhibition,[27],inactive
same,inhibition,[28],inactive
same,inhibition,[29],inactive
same,IC50,[2],70 nM
same,IC50,[30],100 nM
same,IC50,[31],10000 nM
same,IC50,[32],> 10000 nM
COc1cc(-c2nc(Nc3ccc4cn[nH]c4c3)c3ccccc3n2)cc(OC)c1OC,IC50,[1],600 nM
same,IC50,[2],450 nM
COc1ccc(CNc2nc(-c3cc(O)c(O)c(O)c3)nc3ccccc23)cc1,IC50,[1],5430 nM
same,IC50,[2],3260 nM
Oc1cc(-c2nc(NCc3ccc(F)c(F)c3)c3ccccc3n2)cc(O)c1O,IC50,[1],600 nM
same,IC50,[2],280 nM
COc1ccc(Nc2nc(-c3cc(OC)c(OC)c(OC)c3)nc3ccccc23)cc1,IC50,[1],1100 nM
same,IC50,[2],500 nM
Oc1cc(-c2nc(Nc3ccc4[nH]ncc4c3)c3ccccc3n2)cc(O)c1O,IC50,[1],710 nM
same,IC50,[2],780 nM
Oc1cc(-c2nc(Nc3ccc(OC(F)(F)F)cc3)c3ccccc3n2)cc(O)c1O,IC50,[1],3240 nM
same,IC50,[2],2780 nM
COc1cc(-c2nc(NCc3ccccc3)c3ccccc3n2)cc(OC)c1OC,IC50,[1],600 nM
same,IC50,[2],3250 nM
Oc1cc(-c2nc(NCc3ccc(Cl)c(Cl)c3)c3ccccc3n2)cc(O)c1O,IC50,[1],3640 nM
same,IC50,[2],2600 nM
COc1cc(-c2nc(Nc3ccc(O)cc3)c3ccccc3n2)cc(OC)c1OC,IC50,[1],230 nM
same,IC50,[2],300 nM
COc1cc(-c2nc(NCc3ccc(N)cc3)c3ccccc3n2)cc(OC)c1OC,IC50,[1],480 nM
same,IC50,[2],380 nM
COc1cc(-c2nc(Nc3ccc4nc[nH]c4c3)c3ccccc3n2)cc(OC)c1OC,IC50,[1],1500 nM
same,IC50,[2],430 nM
COc1cc(-c2nc(Nc3ccc4[nH]ncc4c3)c3ccccc3n2)cc(OC)c1OC,IC50,[1],700 nM
same,IC50,[2],600 nM
Oc1cc(-c2nc(Nc3ccc(Cl)cc3)c3ccccc3n2)cc(O)c1O,IC50,[1],4250 nM
same,IC50,[2],550 nM
COc1cc(-c2nc(Nc3ccc(OC(F)(F)F)cc3)c3ccccc3n2)cc(OC)c1OC,IC50,[1],180 nM
same,IC50,[2],400 nM
Oc1cc(-c2nc(Nc3ccccc3)c3ccccc3n2)cc(O)c1O,IC50,[1],5500 nM
same,IC50,[2],650 nM
